In ChEMBL document CHEMBL1147691, “Quinol fatty alcohols as promoters of axonal growth” (Bioorg Med Chem Lett, 2006):

Legend:
[1] = tested on: Cortical neurone; assay: Growth promoting activity in axon relative to control; type: functional, Mus musculus; design: concentration or dose not given beside the values
Summary of the method: (§1)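 Cortical neurons from E15 mouse embryos, trypsin-dissociated, grown 24 h on poly-L-lysine coverslips (37 °C, 5% CO2). On day 2, compound added for 24 h under the same conditions. On day 3, cells fixed and immunostained with anti-phosphoneurofilament (SMi312) and an Alexa488 secondary. Axonal growth given as % variation from control conditions; means ± SEM.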

[2] = tested on: Radical scavenging activity; assay: Hydroxyl radical scavenging activity by ABTS assay; type: functional
Summary of the method: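 Competition assay for hydroxyl-radical scavenging in ethanolic medium: hydroxyl radicals oxidise ABTS to the stable ABTS•+ radical cation, read by absorbance at 405 nm. IC50 is the concentration giving a 50% decrease in ABTS•+, reported as the mean of three experiments.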

[3] = tested on: Cortical neurone; assay: Growth promoting activity in axon at 1 nM in presence of 1 ug/ml myelin protein of glial scar; type: functional, Mus musculus; summary of the method: as §1
[4] = tested on: Cortical neurone; assay: Growth promoting activity in axon at 1 nM in presence of 10 ug/ml myelin protein of glial scar; type: functional, Mus musculus; summary of the method: as §1
[5] = tested on: Cortical neurone; assay: Growth promoting activity in axon at 1 nM; type: functional, Mus musculus; summary of the method: as §1
[6] = tested on: Cortical neurone; assay: Growth promoting activity in axon at 1 nM in presence of 100 ng/ml Sema3A of glial scar; type: functional, Mus musculus; summary of the method: as §1
[7] = tested on: Cortical neurone; assay: Growth promoting activity in axon at 100 nM in presence of 10 ug/ml myelin protein of glial scar; type: functional, Mus musculus; summary of the method: as §1
[8] = tested on: Cortical neurone; assay: Growth promoting activity in axon at 100 nM in presence of 1 ug/ml myelin protein of glial scar; type: functional, Mus musculus; summary of the method: as §1
[9] = tested on: Cortical neurone; assay: Growth promoting activity in axon at 100 nM in presence of 100 ng/ml Sema3A of glial scar; type: functional, Mus musculus; summary of the method: as §1
[10] = tested on: Cortical neurone; assay: Growth promoting activity in axon at 100 nM; type: functional, Mus musculus; summary of the method: as §1

IC50 [2] [µM]	SMILES	Activity [1] [%]	other results
> 10000	COc1ccc(OC)c(CCCCCCCCCCCCCCO)c1	110	
720	COc1cc(OC)c(OC)cc1CCCCCCCCCCCCCCCCO	135	
720	COc1cc(OC)c(OC)cc1CCCCCCCCCCCCO	108	
720	COc1cc(OC)c(OC)cc1CCCCCCCCCCCCCCO	109	
720	COc1cc(OC)c(OC)cc1CCCCCCCCCCCCCCCCCCO	106	
> 10000	COc1ccc(OC)c(CCCCCCCCCCCCCCCCO)c1	120	
> 10000	COc1ccc(OC)c(CCCCCCCCCCCCO)c1	109	
> 10000	COc1ccc(OC)c(CCCCCCCCCCCCCCCO)c1	181	Activity [3]: 18.4%; Activity [4]: -5.3%; Activity [5]: 81%; Activity [6]: 12.4%
720	COc1cc(OC)c(OC)cc1CCCCCCCCCCCCCCCO	152	

Continued, compound first:

SMILES	IC50 [2] [µM]	Activity [1] [%]	other results
COc1cc(CCCCCCCCCCCCO)c(OC)c(OC)c1OC		100	
COc1ccc(OC)c(CCCCCCCCCCCCCCCCCCO)c1	> 10000	109	
COc1cc(CCCCCCCCCCCCCCCO)c(OC)c(OC)c1OC		158	
COc1cc(CCCCCCCCCCCCCCCCO)c(OC)c(OC)c1OC		127	
Cc1c(C)c2c(c(C)c1O)CCC(C)(C(=O)O)O2 (stereo unspecified) [TROLOX]	600		
COc1cc(CCCCCCCCCCCCCCCCCCO)c(OC)c(OC)c1OC		103	
CC1=C(CCCCCCCCCCCCCCCO)C(C)(C)CCC1=O	> 10000	150	Activity [7]: 5%; Activity [8]: 28.8%; Activity [9]: 10.2%; Activity [10]: 80%
COc1cc(CCCCCCCCCCCCCCO)c(OC)c(OC)c1OC		108	
